OXTR potentiator = human OXTR potentiation; activation, % at 3 µM; CHO-OTR cells, Fluo-8 calcium fluorescence, potentiator mode; 0% = oxytocin EC15, 100% = EC100; AID 2445; P30559; 320,000 tested, 0.061% active;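 active = activation above that plate's cutoff, the mean activation of tested compounds plus 3 SD, cut at about 6.6% in these data, passing the limit was not always enough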;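 also: 100% uses oxytocin at 75 nM as the full agonist control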
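Material: CHO-OTR cells, human receptor; compound dosing: single dose, 3.0 µM nominal final compound concentration; schedule: 6 min compound pre-incubation at room temperature, 100 s kinetic read; measured by: kinetic Fluo-8 calcium fluorescence; read-out basis: % activation vs EC15 and EC100 oxytocin; controls: EC15 oxytocin alone as 0%, 75 nM oxytocin as 100%; replicates: singlicate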
OXTR ag = agonists of human oxytocin receptor; P30559; CHO-OTR cells, Fluo-8 calcium fluorescence; normalized: DMSO 0%, oxytocin 100%; activation, % at 3 µM; 320,000 tested, 0.32% active;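 active = activation above the mean of all tested compounds plus 3 SD, cutoff set per screening run, cut at about 20% in these data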;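 also: peak over basal fluorescence ratio from a 100 s FLIPR kinetic read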
OX1R antag-1 = blocks the human orexin 1 receptor; OX1R-expressing cells, FRET antagonist read-out; inhibition, % at 6.6 µM; 330,000 tested, 1.8% active; AID 485270; in the data active = inhibition mostly above about 38%, no sharp cut-off; inactive = mostly below about 40%;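 also: 0% = agonist challenge alone and 100% = reference antagonist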
OX1R antag-2 = antagonists of human orexin 1 receptor. O43613. CHO/OX1R cells, Fluo-8 calcium fluorescence, orexin A. inhibition, % at 5 µM. 330,000 tested, 0.43% active;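 active = inhibition above its plate's threshold, mean inhibition of all tested compounds on the plate plus 3 SD, cut at about 37% in these data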;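 also: 0% = orexin A challenge wells and 100% = SB-334867-A antagonist wells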
V1aR counter = V1a receptor agonism, counter-screen for OXTR agonists | CHO-V1R cells, Fluo-8 calcium fluorescence, agonist mode; 0% DMSO, 100% 3 nM vasopressin | AID 2797 | activation, % at 3 µM | P37288 | 320,000 tested, 0.25% active;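 active = activation above the mean activation of all tested compounds plus 3 SD, per screening run, cut at about 20% in these data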;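 also: signal is peak over basal fluorescence ratio across a 100 second FLIPR read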
Target sequence (P37288 whole entry, looked up): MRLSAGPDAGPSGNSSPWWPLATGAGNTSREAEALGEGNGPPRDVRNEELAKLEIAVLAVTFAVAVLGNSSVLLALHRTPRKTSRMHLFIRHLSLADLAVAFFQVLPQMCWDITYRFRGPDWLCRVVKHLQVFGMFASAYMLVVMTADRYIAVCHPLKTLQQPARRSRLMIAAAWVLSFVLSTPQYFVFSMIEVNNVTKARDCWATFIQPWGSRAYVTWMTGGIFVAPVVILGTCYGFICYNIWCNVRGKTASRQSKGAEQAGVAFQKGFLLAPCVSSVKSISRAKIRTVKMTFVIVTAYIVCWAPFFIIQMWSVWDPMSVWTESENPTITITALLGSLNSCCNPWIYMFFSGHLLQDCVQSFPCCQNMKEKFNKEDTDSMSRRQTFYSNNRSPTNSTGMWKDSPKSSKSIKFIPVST
CHO parental Ca = signal in parental CHO cells, OX1R antagonist counter-screen | parental CHO-K1, ATP-induced calcium, Fluo-8 fluorescence | inhibition, % at 5.6 µM | 330,000 tested, 0.63% active | AID 463079;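 active = inhibition above that plate's mean sample inhibition plus 3 SD, cut at about 26% in these data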;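 also: 0% = ATP-challenged DMSO wells and 100% = DMSO wells without ATP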
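test system = CHO parental line | reagent = ATP stimulus | measured by = intracellular calcium via Fluo-8 no-wash fluorescent dye | control set = ATP and no-ATP DMSO wells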
Active calls of the source: *. In the library only some 2.7% were active in any assay of this set; here they are far more common.

SMILES | OXTR potentiator | OXTR ag | OX1R antag-1 | OX1R antag-2 | V1aR counter | CHO parental Ca
O=[N+]([O-])c1ccc(Cl)c([N+](=O)[O-])c1 | -7 | 0 | 48* | 12 | -1 | 0
COCCCn1c(N)c(C(=O)OCCOC)c2nc3ccccc3nc21 | -1 | -1 | 20 | -30 | 1 | -18
CCOc1cc2c(cc1OCC)-n1cccc1C(c1ccc(OC(F)F)cc1)NC2 (stereo not drawn) | -7 | 5 | -2 | -16 | 5 | -7
COC(=O)C1=C(c2ccc(C(C)=O)cc2)C[C@@H]2CC[C@H]1N2C(=O)N1CCC(O)CC1 | -6 | 0 | 2 | -2 | 0 | 0
[O-]c1ccccc1-[n+]1c(-c2ccccc2)cc(-c2ccccc2)cc1-c1ccccc1 | -1 | 0 | 16 | 45 | -1 | 48*
COc1ccc(-c2cc(=NCC(=O)O)c3ccccc3o2)cc1 | -5 | -2 | 64* | -19 | 2 | -26
COC1C(OC(=O)c2ccc(C)[nH]2)C(O)C(Oc2ccc3c(O)c(NC(=O)c4ccc(O)c(CC=C(C)C)c4)c(=O)oc3c2Cl)OC1(C)C (stereo not drawn) | -7 | -1 | 11 | 36 | -1 | 32*
O=[N+]([O-])c1ccc(NCc2ccccc2)c2nonc12 | -17 | 693* | 45 | 108* | 692* | 94*
O=C1NC(=O)N(c2cccc(Cl)c2)C(=O)/C1=C\c1ccc(Sc2nc3ccccc3[nH]2)o1 | -21 | 59* | 9 | 62* | 57* | 39*
Oc1c(Br)cc(Br)cc1Br | -8 | 2 | 8 | -12 | 1 | -8
CCN1/C(=C\C=C\C2=[N+](CC)c3ccccc3C2(C)C)C(C)(C)c2ccccc21 | -24 | 443* | 22 | 108* | 459* | 100*
COC(=O)C1=C(c2cccc(OCc3ccccc3)c2)C[C@@H]2CC[C@H]1N2C(=O)NCCc1ccc(F)cc1 | -6 | 1 | 6 | 32 | 2 | -18
COC(=O)C1=C(c2ccc(C(C)=O)cc2)C[C@@H]2CC[C@H]1N2C(=O)NCc1ccc(C(F)(F)F)cc1 | -10 | 45* | 0 | 32 | 33* | 11
CCOc1ccc(-c2c(C)n(-c3ccc(OCC)cc3)c3[n+]2CCCCC3)cc1 | -16 | 1 | 26 | -2 | 4 | 40*
O=C1c2cccc3cccc(c23)C(=O)N1/N=C/c1c(O)n(-c2ccccc2)c(=O)[nH]c1=O | -2 | 1 | 61* | -8 | 1 | -7
CCN1CCN(c2ccc([N+](=O)[O-])cc2C=C2C(=O)NC(=O)NC2=O)CC1 | -10 | 1 | 46 | 0 | 1 | -5
CC(=O)N1CCN(c2ccc([N+](=O)[O-])cc2C=C2C(=O)NC(=O)NC2=O)CC1 | -4 | 0 | 64* | 1 | 1 | -4
Cc1c(N=Nc2c(O)n(C)c(=O)n(C)c2=O)c(=O)n(-c2ccccc2)n1C | 5 | -1 | 64* | -14 | 0 | -4
Nc1ccccc1Cl | -2 | 2 | -1 | 9 | 0 | -7
CC(C)(C)c1cc([N+](=O)[O-])cc(C(C)(C)C)c1O | -11 | 4 | 45 | 3 | 5 | 3
CCN(CC)C(=O)c1ccc(NC(=O)c2cccc(C(F)(F)F)c2)cc1 | -21 | 2 | 31 | -21 | 3 | 8
O=C(C[N+]12CCC(CC1)C(OC(=O)c1ccccc1)C2)c1ccc([N+](=O)[O-])cc1 (stereo not drawn) | -9 | -1 | 70* | -7 | -1 | 6
CCCOP(=O)(OCCC)C(NC(=O)c1ccccc1)=C(Cl)Cl | 0 | -2 | 33 | -11 | 1 | -3
O=C(NC(=C(Cl)Cl)P(=O)(c1ccccc1)c1ccccc1)c1ccccc1 | -2 | 0 | 69* | -4 | 0 | -18
Cc1cccc(C(=O)Nc2ccc3c(c2)CC2(C(=O)N(C)C(=O)N(C)C2=O)C2CCCN32)c1 (stereo not drawn) | -2 | 0 | 6 | -15 | 0 | -25

High-throughput results: PubChem BioAssay, The Scripps Research Institute Molecular Screening Center
